Assay type in all cases: functional, cell-based
In one test the test system is SK-OV-3. Kind of test: Cytotoxicity against human SKOV3 cells after 48 hrs by MTT assay. As to conditions: SK-OV-3, 48 h. The gist of the method:
(§1)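 Cells in RPMI-1640 with 10% heat-inactivated calf serum, penicillin/streptomycin, 5% CO2, 37 °C. Seeded at 5×10³ per well and exposed to six concentrations of 0.01–1000 for 48 h. Then 0.5% MTT for 4 h at 37 °C, formazan dissolved in DMSO, absorbance read at 570 nm. Inhibition calculated as (1 − treated/control absorbance)×100. IC50 is the concentration giving 50% inhibition; mean ± SD of three observations.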
(Formazan colour is commonly taken as a measure of viable cells.)

The test system of a further test is Bel-7402. Description: Cytotoxicity against human Bel7402 cells after 48 hrs by MTT assay. As to conditions: Bel-7402, 48 h. The gist of the method:
as §1

A further test deals with HT-29. Kind of test: Cytotoxicity against human HT-29 cells after 48 hrs by MTT assay. Particulars: HT-29, 48 h. The gist of the method: as §1
In another test the test system is BGC-823. Kind of test: Cytotoxicity against human BGC823 cells after 48 hrs by MTT assay. Particulars: BGC-823, 48 h. The gist of the method:
as §1

Another test relates to A549. Description: Cytotoxicity against human A549 cells after 48 hrs by MTT assay. As to conditions: A549, 48 h. The gist of the method: as §1

Some results are limits rather than exact numbers.

The IC50 is the concentration that inhibits the measured activity by half. A lower IC50 goes with greater potency in that assay.

With `CC(C)=CCC[C@]1(C)C=Cc2c(O)c3c(c(CC=C(C)C)c2O1)O[C@]12C(=C[C@@H]4C[C@H]1C(C)(C)O[C@@]2(C/C=C(/C)C(=O)O)C4=O)C3=O` [GAMBOGIC ACID], the IC50 amounted to 3.06 µM with SK-OV-3; 3.31 µM in the test on Bel-7402; 5.61 µM in the test on HT-29; 4.51 µM in the test on BGC-823; 5.81 µM in the test on A549.
Taken in the same sequence, the figures for `C/C(=C/C[C@@]12OC(C)(C)[C@@H]3C[C@@H](C=C4C(=O)c5c(O)c6c(c(CC7OC7(C)C)c5O[C@]431)O[C@](C)(CCC1OC1(C)C)C=C6)C2=O)C(=O)O` (stereo not given in full) were 0.76 µM, 3.73 µM, 2.08 µM, 4.38 µM and 1.56 µM.
Taken in the same sequence, the figures for `C/C(=C/C[C@@]12OC(C)(C)[C@@H]3C[C@@H](C=C4C(=O)c5c(O)c6c(c(C/C=C(\C)CO)c5O[C@]431)O[C@](C)(CC/C=C(\C)C=O)C=C6)C2=O)C(=O)O` were 1.84 µM, 15 µM, 2.08 µM, 6.75 µM and 20.5 µM.
As for `COC(=O)/C(C)=C\C[C@@]12OC(C)(C)[C@@H]3C[C@@H](C=C4C(=O)c5c(OC)c6c(c(CC=C(C)C)c5O[C@]431)O[C@](C)(CCC1OC1(C)C)C=C6)C2=O` (stereo not given in full), the IC50 in the test on SK-OV-3 stood at 0.64 µM; in the test on Bel-7402, 1.4 µM; with HT-29, 2.19 µM; with BGC-823, 0.75 µM; in the test with A549 it was 1.48 µM.
Taken in the same sequence, the figures for `COC(=O)/C(C)=C\C[C@@]12OC(C)(C)[C@@H]3C[C@@H](C=C4C(=O)c5c(OC)c6c(c(CC=C(C)C)c5O[C@]431)O[C@](C)(CC[C@@H](O)C(C)(C)O)C=C6)C2=O` were greater than 100 µM, greater than 100 µM, greater than 100 µM, greater than 100 µM and greater than 100 µM.

Source of the values: ChEMBL document CHEMBL1158351, “Studies on chemical structure modification and biology of a natural product, gambogic acid (I): Synthesis and biological evaluation of oxidized analogues of gambogic acid” (Eur J Med Chem, 2009).
